Experimental data as given in paper PMC4021451 (Journal of medicinal chemistry, 2012).

Experiments:
[1] = Reversed-phase HPLC lipophilicity; type: physicochemical; details: RP-HPLC, C18, methanol/15 mM aqueous formic acid, extrapolated to 100% H2O, 25 °C
Method in brief: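 Isocratic runs on a silica-based C18 column (4.6 mm × 250 mm), with methanol/15 mM aqueous formic acid from 5:95 to 50:50 depending on compound polarity. Flow 1.00 mL/min, UV 210 nm. […] Each compound ran at least twice in at least three mobile-phase compositions. log kw came from linear extrapolation of log k' versus methanol fraction.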

[2] = test system: A2780 (ovarian carcinoma) cells; experiment: EZ4U viability assay in resistance models, A2780; type: cell-based; details: read-out: IC50 A2780, 96 h exposure
Method in brief: (§1)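 Cells were seeded at 2 × 10^3 per well and allowed to recover for 24 h. Test compound was then added in growth medium and exposed for 96 h. Viable cell proportion was read with the EZ4U kit. Media, all with 10% FBS: SW1573 and 2R120 in DMEM, A2780 and A2780/cis in RPMI 1640, P31 in MEM. Cells were grown at 37 °C in 5% CO2.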

[3] = test system: A2780/cis cells (cisplatin-selected subline); experiment: EZ4U viability assay in resistance models, A2780/cis; type: cell-based; details: for IC50: read-out: IC50 A2780/cis, EZ4U assay, 96 h exposure
Method in brief: as §1

A2780 cells = experiment: Total Pt uptake levels by ICP-MS; type: cell-based; details: 2 h drug exposure
Method in brief: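 A2780 cells (4 × 10^5 per well) settled for 24 h, then were exposed to test compound for 2 h at 37 °C. After two ice-cold PBS washes, cells were lysed in tetramethylammonium hydroxide and diluted in 0.6 N HNO3. Pt was measured by ICP-MS against matrix-matched standards with 1 ppb indium internal standard and corrected for a cell-free blank well. Values are relative mean and SD from at least two independent experiments.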

[4] = test system: CH1 (ovarian carcinoma) cells; experiment: MTT cytotoxicity assay, CH1 cells; type: cell-based, human; details: read-out: IC50 CH1, 96 h exposure, mean ± SD
Method in brief: (§2)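 Cells were seeded in MEM at 1.5 × 10^3 (CH1), 4.0 × 10^3 (A549) or 2.5 × 10^3 (SW480) per well, given 24 h to resume exponential growth, then exposed to serial dilutions for 96 h. Medium was replaced with RPMI 1640 plus MTT in PBS (5 mg/mL solution) for 4 h, then DMSO. OD was read at 550 nm. At least three independent experiments were run, with triplicates per concentration.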

[5] = test system: A549 (non-small-cell lung carcinoma) cells; experiment: MTT cytotoxicity assay, A549 cells; type: cell-based, human; details: read-out: IC50 A549, 96 h exposure, mean ± SD
Method in brief: as §2

[6] = test system: SW480 (colon adenocarcinoma) cells; experiment: MTT cytotoxicity assay, SW480 cells; type: cell-based, human; details: read-out: IC50 SW480, 96 h exposure, mean ± SD
Method in brief: as §2

[7] = test system: SW1573 cells (chemosensitive parental non-small-cell lung cancer line); experiment: EZ4U viability assay in resistance models, SW1573; type: cell-based, human; details: read-out: IC50 SW1573, 96 h exposure
Method in brief: as §1

[8] = test system: ABCC1-overexpressing 2R120 cells; experiment: EZ4U viability assay in resistance models, 2R120; type: cell-based, human; details: read-out: IC50 2R120, 96 h exposure
Method in brief: as §1

P31 (mesothelioma) cells = experiment: EZ4U viability assay in resistance models, P31; type: cell-based; details: read-out: IC50 P31, 96 h exposure
Method in brief: as §1

[9] = test system: P31/cis cells (cisplatin-resistant subline); experiment: EZ4U viability assay in resistance models, P31/cis; type: cell-based; details: read-out: IC50 P31/cis, 96 h exposure
Method in brief: as §1

Row | log kw [1] | IC50 [2] [µM] | Compound | -fold resistance A2780/cis ([3]; A2780/cis versus A2780) [fold] | IC50 [3] [µM] | Cellular drug uptake (total Pt levels) (A2780 cells) | IC50 [4] [µM] | IC50 [5] [µM] | IC50 [6] [µM] | IC50 [7] [µM] | IC50 [8] [µM] | IC50 (P31 (mesothelioma) cells) [µM] | IC50 [9] [µM]
1 | 1.79 ± 0.01 | 0.5 ± 0.3 | CC(=O)[O-].CC(=O)[O-].N.NC1CCCCC1.[Cl-].[Cl-].[Pt+4] [satraplatin, (OC-6-43)-diacetatoamminedichlorido(cyclohexylamine)platinum(IV)] | 11.4 | 5.7 ± 0.2 | enhanced drug uptake | – | – | – | – | – | – | –
2 | 0.09 ± 0.01 | – | (OC-6-54)-Dichlorido(N,N-dimethylethane-1,2-diamine)-hydroxidomethoxidoplatinum(IV) [1b] | – | – | – | 2.5 ± 0.2 | 73 ± 3 | 40 ± 14 | – | – | – | –
3 | – | – | N.N.[Cl][Pt][Cl] [cisplatin] | – | 3.7 ± 0.3 | – | 0.16 ± 0.03 | – | 3.5 ± 0.3 | 6.5 ± 0.1 | > 20 | 4 ± 0.3 | > 20
